{"source": "ChEMBL document CHEMBL3588772", "about": "“Synthesis, anti-mycobacterial activity and DNA sequence-selectivity of a library of biaryl-motifs containing polyamides” (Bioorg Med Chem, 2015)"}
{"tested_on": "Mycobacterium tuberculosis", "experiment": "Antimycobacterial activity against Mycobacterium bovis BCG after 7 days", "format": "functional", "conditions": "variant bovis BCG, 168 h", "summary_of_the_method": "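HT-SPOTi agar growth inhibition in 96-well format. Serially diluted DMSO solutions were mixed into Middlebrook 7H10 agar (kept at 55 °C) with 0.05% glycerol and 10% OADC. Controls were DMSO-only wells and isoniazid. Each well received 2×10³ CFU of culture (pre-grown rolling at 2 rpm or standing, 37 °C). Plates ran 7 days at 37 °C. MIC = lowest concentration with no visible growth.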", "units": {"MIC": "µg/mL"}}
{"smiles": "CC(=O)Nc1ccc(-c2ccc(C(=O)Nc3cc(C(=O)Nc4cc(C(=O)NCCCN(C)C)n(C)c4)n(C)c3)o2)cc1", "MIC": 125}
{"smiles": "NNC(=O)c1ccncc1", "note": "[ISONIAZID]", "MIC": 0.05}
{"smiles": "CC(=O)Nc1ccc(-c2cc(C(=O)Nc3cc(C(=O)Nc4cc(C(=O)NCCCN(C)C)n(C)c4)n(C)c3)n(C)c2)cc1", "MIC": 125}
{"smiles": "CC(=O)Nc1cccc(-c2ccc(C(=O)Nc3cc(C(=O)Nc4cc(C(=O)NCCCN(C)C)n(C)c4)n(C)c3)o2)c1", "MIC": 125}
{"smiles": "CO[C@H]1/C=C/O[C@@]2(C)Oc3c(C)c(O)c4c(O)c(c(/C=N/N5CCN(C)CC5)c(O)c4c3C2=O)NC(=O)/C(C)=C\\C=C\\[C@H](C)[C@H](O)[C@@H](C)[C@@H](O)[C@@H](C)[C@H](OC(C)=O)[C@@H]1C", "note": "[RIFAMPIN]", "MIC": 0.05}
{"smiles": "Cn1cc(NC(=O)c2cc(NC(=O)c3cc(NC=O)cn3C)cn2C)cc1C(=O)NCCC(=N)N", "note": "[STALLIMYCIN]", "MIC": 1.95}
{"smiles": "Cc1nc(-c2ccsc2)sc1C(=O)Nc1cc(C(=O)Nc2cc(C(=O)NCCCN(C)C)n(C)c2)n(C)c1", "MIC": 125}
{"smiles": "Cc1nc(-c2cnn(C)c2)sc1C(=O)Nc1cc(C(=O)Nc2cc(C(=O)NCCCN(C)C)n(C)c2)n(C)c1", "MIC": 62.5}
{"smiles": "CC(=O)Nc1ccc(-c2csc(C(=O)Nc3cc(C(=O)Nc4cc(C(=O)NCCCN(C)C)n(C)c4)n(C)c3)c2)cc1", "MIC": 125}
